# Source: ChEMBL document CHEMBL2202976, “Structure requirements for anaerobe processing of azo compounds: implications for prodrug design” (Bioorg Med Chem Lett, 2012)
# Assays:
# Assay type in all cases: ADME; call rule not given here
# [1] = Drug metabolism assessed as Clostridium perfringens azoreductase-mediated reoxidation of hydrazine intermediate to parent azo compound by LCMS analysis
# Summary of the method: (§1)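 Azo substrate incubated in Clostridium perfringens culture. Samples taken at 0 h and 6 h and analysed by LCMS, resolving parent azo isomer peaks from the hydrazine intermediate peak.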
# [2] = Drug metabolism assessed as Clostridium perfringens azoreductase-mediated hydrazine intermediate formation by LCMS analysis; summary of the method: as §1
# [3] = Prodrug conversion assessed as Clostridium perfringens azoreductase-mediated disproportionation to parent amine by HPLC analysis
# [4] = Drug metabolism assessed as Clostridium perfringens azoreductase-mediated reduction within 4 hrs by HPLC analysis
# [5] = Prodrug conversion assessed as Clostridium perfringens azoreductase-mediated prednisolone formation by HPLC analysis
# [6] = Drug metabolism assessed as Clostridium perfringens azoreductase-mediated dihydroquinolone derivative formation by HPLC analysis
# azoreductase = assay: Drug metabolism assessed as Clostridium perfringens azoreductase-mediated reduction at 6 hrs by HPLC analysis; conditions: read-out: Drug metabolism
# Summary of the method: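 Azo substrates incubated with Clostridium perfringens culture and sampled over time to 6 h. Parent loss and product formation followed by reverse-phase HPLC with PDA UV detection, with the azo chromophore absorbing at 300–400 nm.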
# [7] = Drug metabolism assessed as Clostridium perfringens-mediated hydrazine intermediate formation at 6 hrs by LCMS analysis; summary of the method: as §1
# [8] = Drug metabolism assessed as Clostridium perfringens azoreductase-mediated reoxidation of hydrazine intermediate to parent azo compound at 6 hrs by LCMS analysis; summary of the method: as §1
Compound,Drug metabolism [1],Drug metabolism [2],Drug metabolism [3],Drug metabolism [4],also measured
FC(F)(F)c1ccc(/N=N/c2ccccc2)cc1,Not Active,Active,Active,,
N#Cc1ccc(/N=N/c2ccc(O)cc2)cc1,,,Active,Active,
O=C(O)CCc1ccccc1/N=N/c1ccc(C(=O)NCC(=O)O)cc1,,,,,Drug metabolism [5]: Not Active
O=C(O)c1ccc(/N=N/c2ccccc2)cc1,Active,Active,,,
O=[N+]([O-])c1ccc(/N=N/c2ccc(O)cc2)cc1,,,Active,Active,
CN(C)c1ccc(/N=N/c2ccccc2)cc1 [DIMETHYL YELLOW],,,Active,Active,
N#Cc1ccc(/N=N/c2ccccc2)cc1,Active,Active,,,
CN(C)c1ccc(/N=N/c2ccccc2C(=O)O)cc1,,,Active,Active,
Oc1ccc(/N=N/c2ccc(Br)cc2)cc1,,,Active,Active,
C[C@]12C=CC(=O)C=C1CC[C@@H]1[C@@H]2[C@@H](O)C[C@@]2(C)[C@H]1CC[C@]2(O)C(=O)COC(=O)CCc1ccccc1/N=N/c1ccc(C(=O)O)cc1,,,,,Drug metabolism [6]: Not Active; metabolised at 6 h (azoreductase): 55%; Drug metabolism [7]: Active; Drug metabolism [8]: Active; Drug metabolism [5]: Not Active
Brc1ccc(/N=N/c2ccccc2)cc1,Active,Active,,,
O=C(O)CCc1ccccc1/N=N/c1ccc(C(=O)O)cc1,,,,,Drug metabolism [5]: Not Active
O=C(O)c1cccc(/N=N/c2ccccc2)c1,Active,Active,,,
O=C(O)c1ccc(/N=N/c2ccc(O)cc2)cc1,,,Active,Active,
